pIC50: −log10 of the molar value. The source made the active and inactive calls.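 How the source made its calls: active means compounds slowing the HCV NS3-NS4A protease by half at 50 µM or lower, per IC50; inactive means the rest.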
Target: Hepatitis C virus NS3-NS4A protease (single-chain scNS3-4A)
Experiment: HCV scNS3-4A protease cleavage blockers – biochemical, FRET peptide fluorescence, powder samples, selectivity assay for HCV NS3 helicase inhibitor project, late-stage follow-up (AID 623964)
In short: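 Assay system: Single-chain HCV NS3-NS4A protease (scNS3-4A), NS4A segment fused N-terminally | Amount: 10 nM scNS3-4A protease enzyme | Benchmarks: DMSO-only reference velocity | Read-out: IC50 from Hill fit of initial rates versus inhibitor concentration | Also added: 5-FAM/QXL 520 quenched peptide substrate | Technique: Fluorescence gain from 5-FAM after peptide cleavage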

| SMILES | pIC50 | IC50 |
| --- | --- | --- |
| Cc1ccc2nc(-c3ccc4nc(-c5ccc(NC(=O)c6ccc(C(F)(F)F)cc6)cc5)sc4c3)sc2c1S(=O)(=O)O | 5.30 |  |
| Cc1ccc2nc(-c3ccc4nc(-c5ccc(NC(=O)c6ccc(F)cc6)cc5)sc4c3)sc2c1S(=O)(=O)O |  | inactive |
| COC(=O)c1ccc(C(=O)Nc2ccc(-c3nc4ccc(-c5nc6ccc(C)c(S(=O)(=O)O)c6s5)cc4s3)cc2)cc1 |  | > 100 µM (inactive) |
| Cc1cc(C(O)(c2ccc(Nc3ccccc3)cc2)c2ccc(Nc3ccc(S(=O)(=O)O)cc3)cc2)ccc1N (stereo not drawn) |  | inactive |
| Cc1ccc2nc(-c3ccc4nc(-c5ccc(NC(=O)Nc6ccccc6)cc5)sc4c3)sc2c1S(=O)(=O)O |  | > 100 µM (inactive) |
| O=C(CCCCCCC(=O)Nc1ccc(-c2nc3ccccc3[nH]2)cc1)Nc1ccc(-c2nc3ccccc3[nH]2)cc1 | 4.33 |  |
| Cc1ccc2nc(-c3ccc4nc(-c5ccc(NC(=O)c6cccc(Cl)c6)cc5)sc4c3)sc2c1S(=O)(=O)O |  | > 100 µM (inactive) |
| Cc1ccc2nc(-c3ccc4nc(-c5ccc6nc(-c7ccc8nc(-c9ccc(N)cc9)sc8c7)sc6c5)sc4c3)sc2c1S(=O)(=O)O | 5.70 |  |
| COc1cccc2c(=O)c3cc(Cl)cc(C(=O)Nc4cc(Cl)ccn4)c3[nH]c12 |  | inactive |
| Cc1ccc2nc(-c3ccc4nc(-c5ccc(NC(=O)c6cc(C(F)(F)F)cc(C(F)(F)F)c6)cc5)sc4c3)sc2c1S(=O)(=O)O | 4.64 |  |
| Cc1ccc2nc(-c3ccc4nc(-c5ccc(NC(=O)c6ccc(C(C)(C)C)cc6)cc5)sc4c3)sc2c1S(=O)(=O)O |  | inactive |
| Cc1ccc2nc(-c3ccc(NC(=O)c4ccc(NC(=O)Nc5ccccc5)cc4)cc3)sc2c1S(=O)(=O)O |  | > 100 µM (inactive) |
| CN1CCN(Cc2cc(CN3CCN(C)CC3)c(O)c(=O)c(CN3CCN(C)CC3)c2)CC1 |  | > 100 µM (inactive) |
| Cc1ccc2nc(-c3ccc4nc(-c5ccc(NC(=O)c6ccc(Cl)c(Cl)c6)cc5)sc4c3)sc2c1S(=O)(=O)O | 4.89 |  |
| Cc1ccc2nc(-c3ccc4nc(-c5ccc(NC(=O)c6ccc7ccccc7c6)cc5)sc4c3)sc2c1S(=O)(=O)O |  | > 100 µM (inactive) |
| Cc1ccc2nc(-c3ccc4nc(-c5ccc(NC(=O)c6ccc7nc(-c8ccc(N)cc8)sc7c6)cc5)sc4c3)sc2c1S(=O)(=O)O | 5.15 |  |
| Cc1ccc2nc(-c3ccc4nc(-c5ccc(NC(=O)Nc6ccc(Cl)cc6)cc5)sc4c3)sc2c1S(=O)(=O)O | 4.89 |  |
| Cc1ccc2nc(-c3ccc4nc(-c5ccc(NC(=O)c6ccc(N)cc6)cc5)sc4c3)sc2c1S(=O)(=O)O | 4.41 |  |
| Cc1ccc2nc(-c3ccc4nc(-c5ccc(NC(=O)c6cc(C(F)(F)F)ccc6F)cc5)sc4c3)sc2c1S(=O)(=O)O |  | inactive |
| Cc1ccc2nc(-c3ccc4nc(-c5ccc(NC(=O)c6ccc(Br)cc6)cc5)sc4c3)sc2c1S(=O)(=O)O | 5.22 |  |
| COc1ccc(NC(=O)Nc2ccc(-c3nc4ccc(-c5nc6ccc(C)c(S(=O)(=O)O)c6s5)cc4s3)cc2)cc1 |  | > 100 µM (inactive) |
| CCOc1ccc2c(NNC(=O)c3cnccn3)c3c(nc2c1)CCCC3 |  | > 100 µM (inactive) |
| COc1ccc(C(=O)Nc2ccc(-c3nc4ccc(-c5nc6ccc(C)c(S(=O)(=O)O)c6s5)cc4s3)cc2)cc1 |  | inactive |

From PubChem BioAssay AID623964 (The Scripps Research Institute Molecular Screening Center, 2012)
